Entries after “also recorded” stand apart in the source; their conditions may differ. Read-outs that look alike come from different tables or passages of the source.
Assays:
[1] = after subcutaneous injection; cited from earlier work
[2] = Airway tolerability: spirometry; format: in vivo, human
Summary of the method: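 Eight patients with Parkinson's disease (not off) inhaled dry-powder levodopa by mouth: 30 mg, then 60 mg (2 × 30 mg). At a third visit they took their regular oral levodopa/decarboxylase inhibitor. Visits were ≥7 days apart, in the morning, ≥7.5 h after the last home dose, with no food for 60 min either side. Spirometry (pneumotachograph, ATS/ERS) was done before and ±35 and 100 min after dosing. FEV1 drop >10% from baseline was deemed relevant. Cough and dyspnoea were queried each session (Borg scale).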

[3] = Delivered dose and fine particle dose from the Cyclops inhaler; format: physicochemical; conditions: at 4 kPa; laser diffraction
Summary of the method: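 Residue left in the inhaler after each patient inhalation was measured by UV spectrophotometry. Delivered dose was calculated as blister dose minus inhaler residue. Fine particle dose (<5 µm) was measured by laser diffraction at 4 kPa.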

[4] = Plasma levodopa pharmacokinetics after inhaled; format: in vivo, human; conditions: for AUC: inhaled or intranasal
Summary of the method: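 Eight Parkinson's patients, not in the off state, got single morning doses at least 7.5 h after their last home dose, fasting 60 min before to 60 min after. Oral doses were 100/25–250/62.5 mg with decarboxylase inhibitor, normalised to 100 mg. Plasma had glutathione added and was stored at −80°C, then assayed by LC-MS/MS (LOQ 1.0 nmol/l). Half-life came from Cmax and the last concentration.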

[5] = cited from earlier work
[6] = progressed, fluctuating patients; cited from earlier work

Row | SMILES | lag time to onset of effect [1] | change in lung-function parameters (FEV1, FVC, MEF50) ([2]; after inhalation of 30 mg or 60 mg levodopa, spirometry ±35 and 100 min after administration) | tolerability ([2]; after inhalation, 30 and 60 mg) | change in lung-function parameters (FEV1, FVC, MEF50) ([2]; after oral administration of levodopa) | patients experiencing cough or dyspnoea ([2]; during or after inhalation) | fine particle dose (<5 µm) [3] | AUC ([4]; human, plasma, 30 mg) | AUC ([4]; human, plasma, 60 mg) | half-life ([4]; human, plasma, po, mean elimination half-life time, oral administration of levodopa plus decarboxylase inhibitor) | elimination half-life ([4]; inhaled levodopa, both doses, range and mean) | time by which inhaled levodopa is absorbed faster in the blood plasma than oral ([4]; inhaled vs oral) | relative bioavailability of inhaled levodopa in comparison with oral levodopa ([4]; inhaled without carboxylase inhibitor vs oral with carboxylase inhibitor) | mean elimination half-life time ([4]; oral administration of levodopa plus decarboxylase inhibitor) | plasma levodopa concentration ([5]; 10 min after 100 mg oral levodopa in the fasted state) | absolute bioavailability ([5]; oral immediate-release levodopa combined with a decarboxylase inhibitor) | absolute bioavailability ([5]; oral immediate-release levodopa) | increase in levodopa effect compartment concentration giving maximum effect on finger tapping [6]
1 | CN1CCc2cccc3c2[C@H]1Cc1ccc(O)c(O)c1-3 [apomorphine] | > 20 min |  |  |  |  |  |  |  |  |  |  |  |  |  |  |  | 
2 | N[C@@H](Cc1ccc(O)c(O)c1)C(=O)O [levodopa, Levodopa] |  | No significant change; also recorded: none of the patients | well tolerated | No significant change | none of the patients | 45 % of the delivered dose | 9.69 ng·h/mL | 9.58 ng·h/mL | 1.13 ± 0.343 h | 0.967 h | up to 85 min | 53% | 1.13 h | around 150 ng/ml | approximately 85% | 40–60% | 200 to 400 ng/mL
